According to paper PMC10762718 (RSC Advances, 2024):

Assays:
Type in all cases: cell-based
[1] = system: normal mammary epithelial MCF-10A cells; assay: MTT cell viability assay, normal MCF-10A cells; conditions: tested at 25, 50 and 100 μM
Outline: (§1)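 Normal mammary epithelial MCF-10A cells were exposed to test compound at 25, 50 and 100 μM for 72 h. Cells were then given MTT after medium removal, 3 h at 37 °C in CO2. Formazan was dissolved in DMSO and absorbance read at 595 nm. Viability is expressed as percent of untreated control cells.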

[2] = MTT cell viability assay, normal MCF-10A cells; conditions: human, MCF-10A normal mammary epithelial cells
Outline: as §1

MDA-MB-453 cells = assay: MTT cell viability assay, MDA-MB-453
Outline: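 MDA-MB-453 (HER2-positive) cells were exposed to test compound at 1, 10 and 25 μM for 72 h. After medium removal, MTT was added for 3 h at 37 °C in CO2. Formazan was dissolved in DMSO and absorbance read at 595 nm. Percent viable cells are relative to untreated control cells.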

[3] = system: MDA-MB-231 (human breast cancer) cells; assay: MTT cell viability assay, MDA-MB-231
Outline: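 MDA-MB-231 cells were grown as a monolayer in DMEM with 10% heat-inactivated FBS and 1% penicillin-streptomycin at 37 °C in humidified CO2, subcultured every third day with trypsin-EDTA, and used before passage 8. Cells were exposed 72 h to 10, 25 and 50 μM. Medium was removed, MTT added for 3 h at 37 °C, formazan dissolved in DMSO and read at 595 nm. Viability is relative to untreated control, triplicates, ±SD. IC50 comes from the viability-versus-concentration plot.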

[4] = system: MCF-7 breast cancer cells; assay: MTT cell viability assay, MCF-7; conditions: Homo sapiens
Outline: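 After medium removal, MTT was added for 3 h at 37 °C in CO2, formazan dissolved in DMSO and absorbance read at 595 nm. Viability is relative to untreated cells, triplicates, n = 3, ±SD. IC50 comes from plotting percent viability against concentration.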

[5] = Homo sapiens, MDA-MB-453, read-out: Cell viability (%) ±SD
[6] = MDA-MB-231, 72 h, read-out: Cell viability (%) ±SD
[7] = MCF7, read-out: Cell viability (%) ±SD

For CC(=O)OC[C@@H]1O[C@H](n2cc(Cn3ccc4nc(-c5ccc(Br)cc5)cc(=O)n43)nn2)[C@@H](OC(C)=O)[C@H](OC(C)=O)[C@@H]1OC(C)=O (stereo in doubt) [Compound 33, (2S,3R,4R,5S,6S)-2-(Acetoxymethyl)-6-(4-((5-(4-bromophenyl)-7-oxopyrazolo[1,5-a]pyrimidin-1(7H)-yl)methyl)-1H-1,2,3-triazol-1-yl)tetrahydro-2H-pyran-3,4,5-triyl triacetate], the “growth inhibitory activity against normal breast epithelial cell (MCF-10A)” value [1] was “none of these compounds did have any growth inhibitory activity”, the viability at 72 h, 25 µM [2] was 99.6 ± 2.2% and the viability at 72 h, 50 µM [2] was 87.6 ± 1.7%. For the same compound, the viability at 72 h, 100 µM [2] was 81.4 ± 2.6%, the viability at 1 µM (MDA-MB-453 cells; [5]) was 88.8 ± 5.2% and the viability at 10 µM (MDA-MB-453 cells; [5]) was 78.3 ± 4.7%. For the same compound, the viability at 25 µM (MDA-MB-453 cells; [5]) was 67.6 ± 5.3%, the “IC50 against MDA-MB-453 cells” value (MDA-MB-453 cells; tested at 1, 10 and 25 μM) was “did not reach up to IC50 value” and the inhibition at 25 µM ([3]; MDA-MB-231) was about 50%. For the same compound, the viability at 10 µM [3, 6] was 66.7 ± 8.23%, the viability at 25 µM [3, 6] was 63.3 ± 6.32% and the viability at 50 µM [3, 6] was 47 ± 4.91%. The inhibition at 25 µM ([4]; MCF7) was about 50%, the IC50 ([4]; MCF7, 72 h, read-out: IC50 against MCF-7 breast cancer cells line) was 7.32 µM and the viability at 1 µM [4, 7] was 67 ± 4.7%. It also gave a viability at 10 µM [4, 7] of 35 ± 2.5% and a viability at 25 µM [4, 7] of 25 ± 2.9%.
